Data reported in ChEMBL document CHEMBL1131104, “Bicyclic acylguanidine Na+/H+ antiporter inhibitors” (J Med Chem, 1998).

Key:
Homo sapiens [1] = organism: Homo sapiens; assay: Concentration to achieve half-maximal inhibition of acid-induced swelling in human platelets using platelet swelling assay; type: functional
Summary of the method: (§1)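 Human platelet-rich plasma from citrated venous blood (centrifuged 1000 rpm, 20 min, RT; pH adjusted to 7.4; used within 4–5 h). Final 2 × 10^8 platelets/mL in pH 6.6 buffer: 120 mM Na propionate, 20 mM K propionate, 20 mM HEPES, 10 mM glucose, 5 mM KCl, 1 mM MgCl2, 1 mM CaCl2, 0.86% DMSO. Swelling followed as absorbance drop at 680 nm over 4 min.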

[2] = biological target: Sodium/hydrogen exchanger (Oryctolagus cuniculus, UniProt P23791+P50482+P26432); assay: Sodium/hydrogen exchanger antiport activity was measured using [22]Na+ uptake inhibition assay in acidified rabbit erythrocytes; type: cell-based
Summary of the method: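 Acidified rabbit erythrocytes; 22Na+ uptake measured in incubation buffer containing 10 mM Na+. Na+/H+-dependent uptake taken as the EIPA-sensitive portion of 22Na+ uptake.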

Homo sapiens [3] = organism: Homo sapiens; assay: Concentration to achieve half-maximal inhibition of acid-induced swelling in human platelets using platelet swelling assay(PSA).; type: functional; summary of the method: as §1

SMILES	IC50 (Homo sapiens [1])	IC50 [2]	IC50 (Homo sapiens [3])
Cc1cc2c(cc1C(=O)N=C(N)N)S(=O)(=O)CCC2=O	3670 nM	96 nM	–
Cc1cc2c(cc1C(=O)N=C(N)N)S(=O)(=O)CCC21OCCO1	1180 nM	130 nM	–
Cc1cc2c(cc1C(=O)N=C(N)N)S(=O)(=O)CC2(C)O (stereo not drawn)	115 nM	30 nM	–
CC1(C)CC(C)(C)S(=O)(=O)c2cc(C(=O)N=C(N)N)ccc21	2080 nM	360 nM	–
Cc1cc2c(cc1C(=O)N=C(N)N)S(=O)(=O)C(C)(C)C2=O	354 nM	93 nM	–
CO/N=C1\CS(=O)(=O)c2cc(C(=O)N=C(N)N)c(C)cc21	521 nM	45 nM	–
C=C1CCS(=O)(=O)c2cc(C(=O)N=C(N)N)c(C)cc21	–	29 nM	1370 nM
Cc1cc2c(cc1C(=O)N=C(N)N)S(=O)(=O)C(C)(C)CO2	843 nM	36 nM	–
CCC1CS(=O)(=O)c2cc(C(=O)N=C(N)N)c(C)cc21 (stereo not drawn)	78 nM	24 nM	–
Cc1cc2c(cc1C(=O)N=C(N)N)S(=O)(=O)C/C2=N\O	197 nM	16 nM	–
Cc1cc2c(cc1C(=O)N=C(N)N)S(=O)(=O)CC2C(C)C (stereo not drawn)	77 nM	21 nM	–
Cc1cc2c(cc1C(=O)N=C(N)N)S(=O)(=O)CC21OCCO1	485 nM	60 nM	–
N=C(N)NC(=O)c1ccc2c(c1)S(=O)(=O)CC2	> 100000 nM	790 nM	–
Cc1cc2c(cc1C(=O)N=C(N)N)S(=O)(=O)CC2	587 nM	60 nM	–
COC1CS(=O)(=O)c2cc(C(=O)N=C(N)N)ccc21 (stereo not drawn)	> 100000 nM	700 nM	–
Cc1cc2c(cc1C(=O)N=C(N)N)S(=O)(=O)CC2(O)Cc1ccccc1 (stereo not drawn)	157 nM	43 nM	–
Cc1cc2c(cc1C(=O)N=C(N)N)S(=O)(=O)CC2N (stereo not drawn)	692 nM	116 nM	–
Cc1cc2c(cc1C(=O)N=C(N)N)S(=O)(=O)CCC2C (stereo not drawn)	655 nM	45 nM	–
COC1c2cc(C)c(C(=O)N=C(N)N)cc2S(=O)(=O)C1(C)C (stereo not drawn)	138 nM	27 nM	–

SMILES	IC50 (Homo sapiens [1])	IC50 [2]	IC50 (Homo sapiens [3])
Cc1cc2c(cc1C(=O)N=C(N)N)S(=O)(=O)C(C)(C)C2C (stereo not drawn)	306 nM	14 nM	–
Cc1cc2c(cc1C(=O)N=C(N)N)S(=O)(=O)CC2C (stereo not drawn)	182 nM	44 nM	–
CC1=C(N)c2cc(C)c(C(=O)N=C(N)N)cc2S1(=O)=O	2320 nM	56 nM	–
COC1(C)CS(=O)(=O)c2cc(C(=O)N=C(N)N)c(C)cc21 (stereo not drawn)	321 nM	40 nM	–
Cc1cc2c(cc1C(=O)N=C(N)N)S(=O)(=O)C(C)(C)C2O (stereo not drawn)	258 nM	28 nM	–
Cc1cc2c(cc1C(=O)N=C(N)N)S(=O)(=O)C(C)(C)C2(C)O (stereo not drawn)	102 nM	17 nM	–
C=C1c2cc(C)c(C(=O)N=C(N)N)cc2S(=O)(=O)C1(C)C	114 nM	13 nM	–
CCC1(O)CS(=O)(=O)c2cc(C(=O)N=C(N)N)c(C)cc21 (stereo not drawn)	77 nM	34 nM	–
N=C(N)NC(=O)c1ccc2c(c1)S(=O)(=O)CC2O (stereo not drawn)	> 100000 nM	1500 nM	–
CC(C)=C1CS(=O)(=O)c2cc(C(=O)N=C(N)N)c(C)cc21	5030 nM	54 nM	–
Cc1cc2c(cc1C(=O)N=C(N)N)S(=O)(=O)CC2O (stereo not drawn)	1050 nM	70 nM	–
Cc1cc2c(cc1C(=O)N=C(N)N)S(=O)(=O)CCC2	14300 nM	95 nM	–
Cc1cc2c(cc1C(=O)N=C(N)N)S(=O)(=O)CCCO2	537 nM	28 nM	–
CC1(C)CCS(=O)(=O)c2cc(C(=O)N=C(N)N)ccc21	–	2200 nM	–
Cc1cc2c(cc1C(=O)N=C(N)N)S(=O)(=O)C(C)(C)CC2C (stereo not drawn)	1100 nM	38 nM	–
Cc1cc2c(cc1C(=O)N=C(N)N)S(=O)(=O)CCCC2	274 nM	19 nM	–
COC1CS(=O)(=O)c2cc(C(=O)N=C(N)N)c(C)cc21 (stereo not drawn)	208 nM	96 nM	–
CC(C)c1ccc(C(=O)N=C(N)N)cc1S(C)(=O)=O [CARIPORIDE]	117 nM	–	–
Cc1cc(-n2cccc2)c(S(C)(=O)=O)cc1C(=O)N=C(N)N [ENIPORIDE]	32 nM	–	–
